According to ChEMBL document CHEMBL3286171 (Eur J Med Chem, 2014):
The source made the active and inactive calls. The rule behind the calls is not given here.

What was measured:
Cholinesterase = Cholinesterase (Equus caballus, UniProt P81908); assay: Inhibition of equine serum BuChE using butyrylthiocholine iodide as substrate preincubated for 20 mins followed by substrate addition measured after 25 mins by Ellman's method
Method in brief: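 Ellman-type colorimetric assay in 0.1 M phosphate buffer pH 8.0 with 0.05 U/mL BuChE and 0.35 mM DTNB. Serial inhibitor dilutions pre-incubated with the mix for 20 min, then butyrylthiocholine iodide added (final 0.5 mM). […] At least three experiments in triplicate, mean ± SEM.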

[1] = target: T1, Amine oxidase [flavin-containing] B (Rattus norvegicus, UniProt P19643); assay: Inhibition of MAO-B in rat liver homogenate using [14C]-phenylethylamine as substrate preincubated for 30 mins followed by substrate addition measured after 4 mins by liquid scintillation counting analysis; assay type: tissue-based
T1 sequence (P19643 whole entry): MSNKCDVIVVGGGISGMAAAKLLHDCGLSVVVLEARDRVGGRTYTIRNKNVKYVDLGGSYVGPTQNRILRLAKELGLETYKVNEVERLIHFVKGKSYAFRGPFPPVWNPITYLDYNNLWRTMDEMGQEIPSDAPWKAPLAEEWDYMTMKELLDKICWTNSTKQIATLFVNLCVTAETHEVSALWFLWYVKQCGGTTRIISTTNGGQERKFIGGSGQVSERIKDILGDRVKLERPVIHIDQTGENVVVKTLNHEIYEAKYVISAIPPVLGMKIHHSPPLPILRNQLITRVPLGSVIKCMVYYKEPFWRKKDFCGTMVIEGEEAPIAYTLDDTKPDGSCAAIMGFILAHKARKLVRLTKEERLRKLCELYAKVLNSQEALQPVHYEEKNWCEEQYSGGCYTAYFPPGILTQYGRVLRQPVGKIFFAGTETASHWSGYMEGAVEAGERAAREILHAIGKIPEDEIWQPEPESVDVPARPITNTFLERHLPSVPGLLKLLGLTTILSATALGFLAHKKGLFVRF
Method in brief: (§1)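 MAO source was rat liver homogenate. Enzyme pre-incubated 30 min with a range of inhibitor concentrations in 50 mM phosphate buffer, pH 7.4. Substrates: MAO A, 100 μM [14C]-5-HT (0.5 mCi/mmol), reaction 20 min; MAO B, 20 μM [14C]-PEA (2.5 mCi/mmol), reaction 4 min. Final volume 225 μl.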

[2] = Permeability in human Caco2 cells; details: Caco-2
[3] = Apparent permeability in MDCK cells; details: dog
[4] = Protein binding in plasma (unknown origin)
[5] = target: T2, Amine oxidase [flavin-containing] A (Rattus norvegicus, UniProt P21396); assay: Inhibition of MAO-A in rat liver homogenate using [14C]-5HT as substrate preincubated for 30 mins followed by substrate addition measured after 20 mins by liquid scintillation counting analysis; assay type: tissue-based; method in brief: as §1
T2 sequence (P21396 whole entry): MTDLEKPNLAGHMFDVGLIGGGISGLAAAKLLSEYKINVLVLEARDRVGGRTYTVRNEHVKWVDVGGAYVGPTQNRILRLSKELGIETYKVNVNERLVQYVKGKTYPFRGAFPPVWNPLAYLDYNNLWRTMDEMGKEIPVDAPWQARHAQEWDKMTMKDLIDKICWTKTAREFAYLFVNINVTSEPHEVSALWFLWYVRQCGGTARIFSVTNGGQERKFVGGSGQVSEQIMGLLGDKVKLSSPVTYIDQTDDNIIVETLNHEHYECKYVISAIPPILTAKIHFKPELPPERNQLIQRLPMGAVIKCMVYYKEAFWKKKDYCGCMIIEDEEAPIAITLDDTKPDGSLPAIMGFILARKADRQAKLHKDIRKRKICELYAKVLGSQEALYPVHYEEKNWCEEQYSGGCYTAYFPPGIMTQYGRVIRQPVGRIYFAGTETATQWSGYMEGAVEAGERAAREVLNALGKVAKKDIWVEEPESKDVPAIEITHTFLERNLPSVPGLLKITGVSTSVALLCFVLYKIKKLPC

[6] = Drug absorption in human intestine
[7] = Effective permeability across human intestinal membrane by Ussing chamber technique
Acetylcholinesterase = Acetylcholinesterase (Electrophorus electricus, UniProt O42275); assay: Inhibition of electric eel AChE using acetylthiocholine iodide as substrate preincubated for 20 mins followed by substrate addition measured after 5 mins by Ellman's method
[8] = Hepatotoxicity in human HepG2 cells assessed as cell viability at 10 uM by MTT assay relative to control; assay type: toxicity, cell-based; details: read-out: Activity
[9] = Metal chelating activity assessed as compound concentration required for copper complex formation after 5 mins by UV-Vis spectrometric analysis; assay type: physicochemical
Method in brief: (§2)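 UV-Vis spectra (220-300 nm) recorded in distilled water at room temperature in 1 cm quartz cells. Ligand at 10 μM with increasing CuSO4, Fe2(SO4)3 or ZnSO4. Incubation times: Cu(II) 5 min, Zn(II) 1 h, Fe(III) overnight. Stoichiometry found by Job's method, plotting absorbance at 257 nm against ligand mole fraction.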

[10] = target: T2, Amine oxidase [flavin-containing] A; assay: Inhibition of MAO-A in rat liver homogenate; assay type: tissue-based
Method in brief: (§3)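 Rat liver homogenate as the MAO source. The enzyme is pre-incubated 30 min with several inhibitor concentrations in 50 mM phosphate buffer, pH 7.4. […] Mean ± SEM of at least three experiments in quadruplicate.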

[11] = Hepatotoxicity in human HepG2 cells assessed as cell viability at 100 uM by MTT assay relative to control; assay type: toxicity, cell-based; details: read-out: Activity
[12] = target: T1, Amine oxidase [flavin-containing] B; assay: Inhibition of MAO-B in rat liver homogenate; assay type: tissue-based; method in brief: as §3
[13] = Metal chelating activity assessed as compound concentration required for ferric ion complex formation by UV-Vis spectrometric analysis; assay type: physicochemical; method in brief: as §2
[14] = target: T2, Amine oxidase [flavin-containing] A; assay: Inhibition of MAO-A in rat liver homogenate preincubated for 30 mins; assay type: tissue-based; method in brief: as §3
[15] = Hepatotoxicity in human HepG2 cells assessed as cell viability at 30 uM by MTT assay relative to control; assay type: toxicity, cell-based; details: read-out: Activity
[16] = target: T2, Amine oxidase [flavin-containing] A; assay: Irreversible inhibition of MAO-A in rat liver homogenate assessed as recovery of enzyme activity at 10 uM preincubated for 30 mins followed by centrifugation and washing with PBS buffer; assay type: tissue-based
Method in brief: (§4)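 Enzyme pre-incubated 30 min at 37 °C with inhibitor: 10 μM (MAO A) or 20 μM (MAO B). […] Three cycles of washing in 50 mM phosphate buffer pH 7.4 and centrifugation at 25,000 g, 10 min, 4 °C. Protein measured by Bradford; activity then assayed by the radiometric method. Six independent experiments in triplicate; Kruskal-Wallis analysis.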

Mus musculus [17] = assay: Cognitive enhancing effect in C57BL/6J mouse assessed as reversal of scopolamine-induced long-term memory deficit by measuring latency time during training session at 35 mg/kg, iv administered 90 mins prior to scopolamine-challenge measured after 24 hrs by passive avoidance test; assay type: functional, organism-based; design: dose 35 mg/kg
[18] = target: Acetylcholinesterase (Electrophorus electricus) (UniProt O42275); assay: Mixed-type inhibition of electric eel AChE using acetylthiocholine iodide as substrate at 0.5 to 5 uM by Lineweaver-Burk plot analysis
[19] = Hepatotoxicity in human HepG2 cells assessed as cell viability at 1000 uM by MTT assay relative to control; assay type: toxicity, cell-based; details: read-out: Activity
[20] = Hepatotoxicity in human HepG2 cells assessed as cell viability at 300 uM by MTT assay relative to control; assay type: toxicity, cell-based; details: read-out: Activity
Mus musculus [21] = assay: Cognitive enhancing effect in C57BL/6J mouse assessed as reversal of scopolamine-induced long-term memory deficit by measuring increase in latency time during probe session at 35 mg/kg, iv administered 90 mins prior to scopolamine-challenge measured after 24 hrs by passive avoidance test; assay type: functional, organism-based; design: dose 35 mg/kg
[22] = Hepatotoxicity in human HepG2 cells assessed as cell viability at 1 uM by MTT assay relative to control; assay type: toxicity, cell-based; details: read-out: Activity
[23] = target: T1, Amine oxidase [flavin-containing] B; assay: Inhibition of MAO-B in rat liver homogenate preincubated for 30 mins; assay type: tissue-based; method in brief: as §3
[24] = Metal chelating activity assessed as compound concentration required for zinc complex formation after 1 hr by UV-Vis spectrometric analysis; assay type: physicochemical; method in brief: as §2
[25] = Hepatotoxicity in human HepG2 cells assessed as cell viability at 3 uM by MTT assay relative to control; assay type: toxicity, cell-based; details: read-out: Activity
[26] = target: T1, Amine oxidase [flavin-containing] B; assay: Irreversible inhibition of MAO-B in rat liver homogenate assessed as recovery of enzyme activity at 20 uM preincubated for 30 mins followed by centrifugation and washing with PBS buffer; assay type: tissue-based; method in brief: as §4
Mus musculus [27] = assay: Cognitive enhancing effect in C57BL/6J mouse assessed as reversal of scopolamine-induced long-term memory deficit by measuring latency time during training session at 1 mg/kg, iv administered 90 mins prior to scopolamine-challenge measured after 24 hrs by passive avoidance test; assay type: functional, organism-based; design: dose 1 mg/kg
Mus musculus [28] = assay: Cognitive enhancing effect in C57BL/6J mouse assessed as reversal of scopolamine-induced long-term memory deficit by measuring increase in latency time during probe session at 1 mg/kg, iv administered 90 mins prior to scopolamine-challenge measured after 24 hrs by passive avoidance test; assay type: functional, organism-based; design: dose 1 mg/kg

Chain of Acetylcholinesterase (O42275 whole entry): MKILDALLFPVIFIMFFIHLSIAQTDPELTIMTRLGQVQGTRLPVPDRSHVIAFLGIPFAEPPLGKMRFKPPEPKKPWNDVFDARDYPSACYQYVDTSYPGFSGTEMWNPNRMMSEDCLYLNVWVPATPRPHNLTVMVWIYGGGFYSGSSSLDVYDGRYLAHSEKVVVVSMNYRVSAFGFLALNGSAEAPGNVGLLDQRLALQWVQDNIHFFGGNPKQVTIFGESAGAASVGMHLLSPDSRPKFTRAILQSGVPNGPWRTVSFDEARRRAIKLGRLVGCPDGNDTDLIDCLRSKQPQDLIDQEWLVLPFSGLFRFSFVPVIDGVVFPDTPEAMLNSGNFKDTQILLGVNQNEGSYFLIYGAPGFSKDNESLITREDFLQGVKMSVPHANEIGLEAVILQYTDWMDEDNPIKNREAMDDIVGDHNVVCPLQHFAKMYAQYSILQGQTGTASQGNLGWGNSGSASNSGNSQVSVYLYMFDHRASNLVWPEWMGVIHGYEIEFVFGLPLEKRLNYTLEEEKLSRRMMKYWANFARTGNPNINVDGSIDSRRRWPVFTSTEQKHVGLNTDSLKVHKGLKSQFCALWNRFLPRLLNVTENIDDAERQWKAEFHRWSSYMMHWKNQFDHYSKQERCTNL
Chain of Cholinesterase (P81908 whole entry): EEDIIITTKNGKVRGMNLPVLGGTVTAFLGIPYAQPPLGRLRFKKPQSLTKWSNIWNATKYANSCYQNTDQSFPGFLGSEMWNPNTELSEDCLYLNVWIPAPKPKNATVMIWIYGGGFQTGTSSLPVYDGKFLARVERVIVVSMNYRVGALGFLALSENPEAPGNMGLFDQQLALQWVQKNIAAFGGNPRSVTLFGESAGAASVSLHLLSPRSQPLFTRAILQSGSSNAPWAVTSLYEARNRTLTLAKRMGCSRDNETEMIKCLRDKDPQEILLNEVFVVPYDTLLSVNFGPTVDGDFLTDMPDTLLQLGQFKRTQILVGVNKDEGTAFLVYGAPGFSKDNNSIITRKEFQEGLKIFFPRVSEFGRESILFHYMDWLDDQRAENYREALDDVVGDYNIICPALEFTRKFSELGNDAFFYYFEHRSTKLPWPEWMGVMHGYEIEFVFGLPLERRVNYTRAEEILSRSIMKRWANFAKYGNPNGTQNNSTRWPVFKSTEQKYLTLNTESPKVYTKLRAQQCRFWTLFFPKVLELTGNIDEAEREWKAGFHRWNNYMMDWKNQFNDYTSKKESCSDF
Chain of Acetylcholinesterase (Electrophorus electricus) (O42275 24-633 limits assumed): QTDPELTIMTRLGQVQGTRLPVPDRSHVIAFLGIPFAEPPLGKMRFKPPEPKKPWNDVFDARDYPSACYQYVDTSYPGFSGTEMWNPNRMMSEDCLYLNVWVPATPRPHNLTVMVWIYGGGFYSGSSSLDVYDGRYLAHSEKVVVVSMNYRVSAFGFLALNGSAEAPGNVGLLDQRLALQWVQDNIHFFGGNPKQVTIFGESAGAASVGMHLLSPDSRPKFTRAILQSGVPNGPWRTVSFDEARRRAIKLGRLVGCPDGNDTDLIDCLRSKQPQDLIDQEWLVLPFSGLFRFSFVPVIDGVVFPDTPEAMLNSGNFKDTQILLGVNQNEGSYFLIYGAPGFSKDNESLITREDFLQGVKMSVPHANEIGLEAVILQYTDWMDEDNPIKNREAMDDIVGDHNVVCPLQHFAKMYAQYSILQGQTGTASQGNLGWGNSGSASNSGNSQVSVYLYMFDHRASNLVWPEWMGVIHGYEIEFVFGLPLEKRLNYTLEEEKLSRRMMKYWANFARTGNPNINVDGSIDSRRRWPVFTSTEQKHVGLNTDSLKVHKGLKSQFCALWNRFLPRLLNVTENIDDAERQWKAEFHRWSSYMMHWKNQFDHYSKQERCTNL

| Compound | Papp [2] | Papp [3] | fraction unbound [4] | Fa [6] | Papp [7] | IC50 (Acetylcholinesterase) | further results |
| --- | --- | --- | --- | --- | --- | --- | --- |
| C#CCN(Cc1ccc(O)c2ncccc12)C1CCN(Cc2ccccc2)CC1 | 4.57 ×10⁻⁶ cm/s | 35.1 ×10⁻⁶ cm/s | 0.273 | 96.8% | 447 ×10⁻⁶ cm/s | ≥ 100 µM | IC50 (Cholinesterase): ≥ 100 µM; IC50 [1]: ≥ 100 µM; IC50 [5]: ≥ 100 µM |
| C#CCN(Cc1ccc(O)c2ncccc12)CC1CCN(Cc2ccccc2)CC1 | 5.23 ×10⁻⁶ cm/s | 32.6 ×10⁻⁶ cm/s | 0.236 | 96.8% | 499 ×10⁻⁶ cm/s | – | – |
| C#CCN(CCC1CCN(Cc2ccccc2)CC1)Cc1ccc(O)c2ncccc12 | 5.44 ×10⁻⁶ cm/s | 31.3 ×10⁻⁶ cm/s | 0.229 | 96.9% | 559 ×10⁻⁶ cm/s | – | – |
| C#CCN(CCCC1CCN(Cc2ccccc2)CC1)Cc1ccc(O)c2ncccc12 | 5.41 ×10⁻⁶ cm/s | 30.2 ×10⁻⁶ cm/s | 0.226 | 96.9% | 624 ×10⁻⁶ cm/s | – | – |
| C#CCN(C)Cc1ccc(O)c2ncccc12 | 4.29 ×10⁻⁶ cm/s | 42.9 ×10⁻⁶ cm/s | 0.31 | 95.9% | 250 ×10⁻⁶ cm/s | ≥ 100 µM | IC50 [1]: 1.5 µM; IC50 [5]: 0.057 µM |
| C#CCN(Cc1ccc(O)c2ncccc12)C(C#N)C1CCN(Cc2ccccc2)CC1 (racemic) | 4.93 ×10⁻⁶ cm/s | 34.8 ×10⁻⁶ cm/s | 0.197 | 96.8% | 336 ×10⁻⁶ cm/s | – | – |
| C#CCN(Cc1ccc(O)c2ncccc12)C(C#N)CC1CCN(Cc2ccccc2)CC1 (racemic) | 5.2 ×10⁻⁶ cm/s | 32.2 ×10⁻⁶ cm/s | 0.216 | 96.9% | 375 ×10⁻⁶ cm/s | – | – |
| C#CCN(Cc1ccc(O)c2ncccc12)C(C#N)CCC1CCN(Cc2ccccc2)CC1 (racemic) | 5.44 ×10⁻⁶ cm/s | 30.6 ×10⁻⁶ cm/s | 0.2 | 97% | 418 ×10⁻⁶ cm/s | 1.8 µM | viability at 10 µM [8]: 94.4%; Activity [9]: 0.65 mole fraction; inhibition (INH) [10]: Dose-dependent effect; viability at 100 µM [11]: 85.6%; inhibition (INH) [12]: Dose-dependent effect; Activity [13]: 0.5 mole fraction; IC50 [14]: 3.8 µM; viability at 30 µM [15]: 92.4%; inhibition (INH) [16]: Active; Activity (Mus musculus [17]): inactive; IC50 (Cholinesterase): 1.6 µM; inhibition [18]: Active; viability at 1000 µM [19]: 51.5%; viability at 300 µM [20]: 71.4%; Activity (Mus musculus [21]): Active; viability at 1 µM [22]: 98.4%; IC50 [23]: 8.3 µM; Activity [24]: 0.65 mole fraction; viability at 3 µM [25]: 94.8%; inhibition (INH) [26]: Active |
| C#CCN(C)CCCOc1ccc(Cl)cc1Cl [CLORGILINE] | – | – | – | – | – | ≥ 500 µM | IC50 (Cholinesterase): ≥ 500 µM |
| COc1cc2c(cc1OC)C(=O)C(CC1CCN(Cc3ccccc3)CC1)C2 (configuration not stated) [DONEPEZIL] | – | – | 0.154 | 98% | – | – | viability at 10 µM [8]: 92.4%; Activity (Mus musculus [27]): inactive; viability at 100 µM [11]: 80%; viability at 30 µM [15]: 83.5%; viability at 1000 µM [19]: 40.9%; viability at 300 µM [20]: 53.4%; viability at 1 µM [22]: 98.6%; viability at 3 µM [25]: 97%; Activity (Mus musculus [28]): Active |
| C#CCN(C)[C@H](C)Cc1ccccc1 [SELEGILINE] | – | – | – | – | – | ≥ 500 µM | – |
